Assay results: ChEMBL document CHEMBL5724801, “EUbOPEN Chemogenomics Library - Multiplex” (2024)
“And” between values parts separate entries of the source, which are not always exact repeats. Equal values may be shown once.

System: Fibroblast
Assay: Multiplex assay against human fibroblast
Type: toxicity, cell-based
How it was run: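 Values for tubulin, mitochondrial-mass and membrane-permeability phenotypes are per cents of cells with healthy nuclei. These cells were identified by CellPathfinder machine-learning gating of live cells that had been stained at seeding with Hoechst33342, BioTracker Green Microtubule Cytoskeleton Dye, MitoTracker Red and Annexin V Alexa Fluor 680 and imaged on a CQ1 microscope at 37°C and 5% CO2 after compound addition. The gating first set Hoechst high-intensity objects apart from normal cells, then split normal cells into healthy, pyknosed or fragmented nuclei, and pyknosed cells into mitotic or apoptotic.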

[1] = 12 h, 1 µM, compound concentration 1 uM
[2] = 12 h, 10 µM, compound concentration 10 uM
[3] = 24 h, 1 µM, compound concentration 1 uM
[4] = 24 h, 10 µM, compound concentration 10 uM
[5] = 48 h, 1 µM, compound concentration 1 uM
[6] = 48 h, 10 µM, compound concentration 10 uM

## O=C(NCc1cccc(O)c1)Nc1nc(-c2ccncc2)cs1
[1]
  Population Apoptotic (%): 12.12% and 27.78%
  Population Healthy Nuclei (%): 41.38% and 76.34%
  Population Hoechst High Intensity Objects (%): 0%
  Population Membrane Permeable-Phenotype (%): 4.17% and 1.41%
  Population Mitochondria Different-Phenotype (%): 6.94% and 9.15%
  Population Mitotic Cells (%): 87.88% and 72.22%
  Population Normal (%): 100%
  Population Pyknosed Nuclei (%): 37.93% and 19.35%
  Population Tubulin-Different-Phenotype (%): 8.33% and 6.34%
  Total Cell Count: 174 and 186
[2]
  Population Apoptotic (%): 9.52% and 18.18%
  Population Fragmented Nuclei (%): 11.37% and 4.05%
  Population Healthy Nuclei (%): 38.86% and 61.26%
  Population Hoechst High Intensity Objects (%): 0%
  Population Membrane Permeable-Phenotype (%): 7.32% and 2.21%
  Population Mitochondria Different-Phenotype (%): 15.85% and 13.97%
  Population Mitotic Cells (%): 90.48% and 81.82%
  Population Normal (%): 100%
  Population Pyknosed Nuclei (%): 49.76% and 34.68%
  Population Tubulin-Different-Phenotype (%): 13.41% and 29.41%
  Total Cell Count: 211 and 222
[3]
  Population Apoptotic (%): 25.49% and 48.15%
  Population Healthy Nuclei (%): 53.67% and 81.31%
  Population Hoechst High Intensity Objects (%): 0%
  Population Membrane Permeable-Phenotype (%): 3.16% and 0.62%
  Population Mitochondria Different-Phenotype (%): 12.63% and 6.83%
  Population Mitotic Cells (%): 74.51% and 51.85%
  Population Normal (%): 100%
  Population Pyknosed Nuclei (%): 28.81% and 13.64%
  Population Tubulin-Different-Phenotype (%): 11.58% and 6.21%
  Total Cell Count: 177 and 198
[4]
  Population Apoptotic (%): 13.79% and 23.26%
  Population Fragmented Nuclei (%): 8.5% and 3.62%
  Population Healthy Nuclei (%): 48% and 76.92%
  Population Hoechst High Intensity Objects (%): 0%
  Population Membrane Permeable-Phenotype (%): 0% and 2.94%
  Population Mitochondria Different-Phenotype (%): 7.29% and 8.82%
  Population Mitotic Cells (%): 86.21% and 76.74%
  Population Normal (%): 100%
  Population Pyknosed Nuclei (%): 43.5% and 19.46%
  Population Tubulin-Different-Phenotype (%): 17.71% and 29.41%
  Total Cell Count: 200 and 221
[5]
  Population Apoptotic (%): 55.56% and 38.46%
  Population Fragmented Nuclei (%): 16.05% and 5.73%
  Population Healthy Nuclei (%): 72.84% and 87.5%
  Population Hoechst High Intensity Objects (%): 0%
  Population Membrane Permeable-Phenotype (%): 0.85% and 0.6%
  Population Mitotic Cells (%): 44.44% and 61.54%
  Population Normal (%): 100%
  Population Pyknosed Nuclei (%): 11.11% and 6.77%
  Population Tubulin-Different-Phenotype (%): 3.39% and 6.55%
  Total Cell Count: 162 and 192
[6]
  Population Apoptotic (%): 16.67% and 18.42%
  Population Healthy Nuclei (%): 74.44% and 81.61%
  Population Hoechst High Intensity Objects (%): 0%
  Population Membrane Permeable-Phenotype (%): 0.6% and 1.65%
  Population Mitochondria Different-Phenotype (%): 12.05% and 3.3%
  Population Mitotic Cells (%): 83.33% and 81.58%
  Population Normal (%): 100%
  Population Pyknosed Nuclei (%): 13.45% and 17.04%
  Total Cell Count: 223
